In PMC4134498 (British Journal of Cancer, 2014):
Entries after “also recorded” stand apart in the source; their conditions may differ.

Experiments:
[1] = tested on: platinum-sensitive, relapsed, high-grade serous ovarian cancer; details: olaparib maintenance, ref Ledermann et al, 2012, cited from earlier work
advanced solid tumours = experiment: Preliminary efficacy: best objective response, RECIST v1.0; type: in vivo, patients
Outline: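 Patients with advanced solid tumours took oral PARP inhibitor capsules bid, 50–400 mg, on days 1–7 (intermittent) or days 1–28 (continuous) of 28-day cycles, plus liposomal anthracycline 40 mg m−2 on day 1, for up to 6 combination cycles. Site investigators scored objective response by RECIST v1.0. Analyses ran by tumour type and gBRCA status, and for ovarian cancer by platinum sensitivity (progression-free interval ⩾6 months), retrospectively.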

[2] = Plasma pharmacokinetics of olaparib alone and with PLD; type: in vivo, patients; details: for AUC(0-t): olaparib AUC0–10 h, Day 1 alone; for AUC(0-t) / Cmax: mean±s.d.; for Cmax: olaparib Cmax, Day 2+PLD
[3] = continuous dosing, ref Mateo et al, 2013; cited from earlier work
[4] = ovarian cancer patients, all cohorts + PLD 40 mg m^−2, Total (n=26)
[5] = ovarian cancer patients, olaparib 50 mg bid 7 day + PLD 40 mg m^−2 (n=3)
[6] = ovarian cancer patients, olaparib 100 mg bid 7 day + PLD 40 mg m^−2 (n=2)
[7] = ovarian cancer patients, olaparib 100 mg bid 28 day + PLD 40 mg m^−2 (n=2)
[8] = ovarian cancer patients, olaparib 200 mg bid 7 day + PLD 40 mg m^−2 (n=2)
[9] = ovarian cancer patients, olaparib 200 mg bid 28 day + PLD 40 mg m^−2 (n=3)
[10] = ovarian cancer patients, olaparib 400 mg bid 7 day + PLD 40 mg m^−2 (n=8)
[11] = ovarian cancer patients, olaparib 400 mg bid 28 day + PLD 40 mg m^−2 (n=8)
[12] = overall population, all cohorts + PLD 40 mg m^−2, Total (n=42)
[13] = overall population, olaparib 50 mg bid 7 day + PLD 40 mg m^−2 (n=3)
[14] = overall population, olaparib 100 mg bid 7 day + PLD 40 mg m^−2 (n=3)
[15] = overall population, olaparib 100 mg bid 28 day + PLD 40 mg m^−2 (n=4)
[16] = overall population, olaparib 200 mg bid 7 day + PLD 40 mg m^−2 (n=3)
[17] = overall population, olaparib 200 mg bid 28 day + PLD 40 mg m^−2 (n=7)
[18] = overall population, olaparib 400 mg bid 7 day + PLD 40 mg m^−2 (n=12)
[19] = overall population, olaparib 400 mg bid 28 day + PLD 40 mg m^−2 (n=12)

O=C(c1cc(Cc2n[nH]c(=O)c3ccccc23)ccc1F)N1CCN(C(=O)C2CC2)CC1 [olaparib]
PFS hazard ratio vs placebo ([1]; 95% CI, 0.25–0.49, P<0.00001): 0.35 | median PFS [1]: 8.4 months | patients with antitumour activity (advanced solid tumours; continuous olaparib schedule + PLD): 7 out of 23 | patients with antitumour activity (advanced solid tumours; intermittent olaparib schedule + PLD): 7 out of 21 | ORR, platinum-resistant ovarian patients with a gBRCA mutation (advanced solid tumours; olaparib + PLD): 50% | ORR, platinum-sensitive ovarian patients with a gBRCA mutation (advanced solid tumours; olaparib + PLD): 67% | ORR, platinum-sensitive ovarian patients with wild type or unknown gBRCA mutation status (advanced solid tumours; olaparib + PLD): 100% | objective responses, evaluable patients with breast cancer (advanced solid tumours; olaparib + PLD): 8% | response rate, platinum-resistant ovarian patients (advanced solid tumours; olaparib + PLD): 25% | response rate, platinum-sensitive ovarian patients (advanced solid tumours; olaparib + PLD): 71% | ORR, ovarian cancer subgroup (advanced solid tumours; olaparib + PLD, 13 out of 26): 50% | ORR, overall population (advanced solid tumours; olaparib + PLD, 14 out of 42): 33% | Ovarian cancer patients with a complete or partial objective response (advanced solid tumours; olaparib + PLD, Platinum resistant, gBRCA Unknown): 0/6 | Ovarian cancer patients with a complete or partial objective response (advanced solid tumours; olaparib + PLD, Platinum resistant, gBRCAm): 3/6 | Ovarian cancer patients with a complete or partial objective response (advanced solid tumours; olaparib + PLD, Platinum sensitive, gBRCA Unknown): 1/1 | Ovarian cancer patients with a complete or partial objective response (advanced solid tumours; olaparib + PLD, Platinum sensitive, gBRCAm): 8/12 | Ovarian cancer patients with a complete or partial objective response (advanced solid tumours; olaparib + PLD, Platinum sensitive, gBRCAwt): 1/1 | response, gBRCA-mutated patients in the ovarian subgroup (advanced solid tumours; olaparib + PLD, eleven patients): 61% | partial response (PR), evaluable patients (advanced solid tumours; olaparib + PLD, overall, 11 patients): 26% | complete response (CR), evaluable patients (advanced solid tumours; olaparib + PLD, overall, three patients): 7% | Best objective response: Complete response, patients (advanced solid tumours; [4]): 3 (12) n (%) | Best objective response: Partial response, patients (advanced solid tumours; [4]): 10 (38) n (%) | Best objective response: Progressive disease, patients (advanced solid tumours; [4]): 5 (19) n (%) | Best objective response: Stable disease, patients (advanced solid tumours; [4]): 8 (31) n (%) | Best objective response: Complete response, patients (advanced solid tumours; [5]): 1 n | Best objective response: Partial response, patients (advanced solid tumours; [5]): 1 n | Best objective response: Progressive disease, patients (advanced solid tumours; [5]): 0 n | Best objective response: Stable disease, patients (advanced solid tumours; [5]): 1 n | Best objective response: Complete response, patients (advanced solid tumours; [6]): 0 n | Best objective response: Partial response, patients (advanced solid tumours; [6]): 1 n | Best objective response: Progressive disease, patients (advanced solid tumours; [6]): 1 n | Best objective response: Stable disease, patients (advanced solid tumours; [6]): 0 n | Best objective response: Complete response, patients (advanced solid tumours; [7]): 0 n | Best objective response: Partial response, patients (advanced solid tumours; [7]): 0 n | Best objective response: Progressive disease, patients (advanced solid tumours; [7]): 1 n | Best objective response: Stable disease, patients (advanced solid tumours; [7]): 0 n | Best objective response: Complete response, patients (advanced solid tumours; [8]): 0 n | Best objective response: Partial response, patients (advanced solid tumours; [8]): 1 n | Best objective response: Progressive disease, patients (advanced solid tumours; [8]): 0 n | Best objective response: Stable disease, patients (advanced solid tumours; [8]): 1 n | Best objective response: Complete response, patients (advanced solid tumours; [9]): 0 n | Best objective response: Partial response, patients (advanced solid tumours; [9]): 1 n | Best objective response: Progressive disease, patients (advanced solid tumours; [9]): 0 n | Best objective response: Stable disease, patients (advanced solid tumours; [9]): 1 n | Best objective response: Complete response, patients (advanced solid tumours; [10]): 1 n | Best objective response: Partial response, patients (advanced solid tumours; [10]): 2 n | Best objective response: Progressive disease, patients (advanced solid tumours; [10]): 1 n | Best objective response: Stable disease, patients (advanced solid tumours; [10]): 4 n | Best objective response: Complete response, patients (advanced solid tumours; [11]): 1 n | Best objective response: Partial response, patients (advanced solid tumours; [11]): 4 n | Best objective response: Progressive disease, patients (advanced solid tumours; [11]): 2 n | Best objective response: Stable disease, patients (advanced solid tumours; [11]): 1 n | Best objective response: Complete response, patients (advanced solid tumours; [12]): 3 (7) n (%) | Best objective response: Not evaluable/unknown, patients (advanced solid tumours; [12]): 2 (5) n (%) | Best objective response: Partial response, patients (advanced solid tumours; [12]): 11 (26) n (%) | Best objective response: Progressive disease, patients (advanced solid tumours; [12]): 13 (31) n (%) | Best objective response: Stable disease, patients (advanced solid tumours; [12]): 13 (31) n (%) | Best objective response: Complete response, patients (advanced solid tumours; [13]): 1 n | Best objective response: Not evaluable/unknown, patients (advanced solid tumours; [13]): 0 n | Best objective response: Partial response, patients (advanced solid tumours; [13]): 1 n | Best objective response: Progressive disease, patients (advanced solid tumours; [13]): 0 n | Best objective response: Stable disease, patients (advanced solid tumours; [13]): 1 n | Best objective response: Complete response, patients (advanced solid tumours; [14]): 0 n | Best objective response: Not evaluable/unknown, patients (advanced solid tumours; [14]): 0 n | Best objective response: Partial response, patients (advanced solid tumours; [14]): 1 n | Best objective response: Progressive disease, patients (advanced solid tumours; [14]): 1 n | Best objective response: Stable disease, patients (advanced solid tumours; [14]): 1 n | Best objective response: Complete response, patients (advanced solid tumours; [15]): 0 n | Best objective response: Not evaluable/unknown, patients (advanced solid tumours; [15]): 0 n | Best objective response: Partial response, patients (advanced solid tumours; [15]): 0 n | Best objective response: Progressive disease, patients (advanced solid tumours; [15]): 2 n | Best objective response: Stable disease, patients (advanced solid tumours; [15]): 1 n | Best objective response: Complete response, patients (advanced solid tumours; [16]): 0 n | Best objective response: Not evaluable/unknown, patients (advanced solid tumours; [16]): 0 n | Best objective response: Partial response, patients (advanced solid tumours; [16]): 1 n | Best objective response: Progressive disease, patients (advanced solid tumours; [16]): 1 n | Best objective response: Stable disease, patients (advanced solid tumours; [16]): 1 n | Best objective response: Complete response, patients (advanced solid tumours; [17]): 0 n | Best objective response: Not evaluable/unknown, patients (advanced solid tumours; [17]): 1 n | Best objective response: Partial response, patients (advanced solid tumours; [17]): 1 n | Best objective response: Progressive disease, patients (advanced solid tumours; [17]): 2 n | Best objective response: Stable disease, patients (advanced solid tumours; [17]): 2 n | Best objective response: Complete response, patients (advanced solid tumours; [18]): 1 n | Best objective response: Not evaluable/unknown, patients (advanced solid tumours; [18]): 1 n | Best objective response: Partial response, patients (advanced solid tumours; [18]): 2 n | Best objective response: Progressive disease, patients (advanced solid tumours; [18]): 3 n | Best objective response: Stable disease, patients (advanced solid tumours; [18]): 5 n | Best objective response: Complete response, patients (advanced solid tumours; [19]): 1 n | Best objective response: Not evaluable/unknown, patients (advanced solid tumours; [19]): 0 n | Best objective response: Partial response, patients (advanced solid tumours; [19]): 5 n | Best objective response: Progressive disease, patients (advanced solid tumours; [19]): 4 n | Best objective response: Stable disease, patients (advanced solid tumours; [19]): 2 n | Tmax ([2]; human, plasma, oral): 2.1 h | AUC(0-t) ([2]; human, plasma, oral, 50 mg, olaparib 50 mg, n=3): 8700 ± 5800 ng·h/mL | AUC(0-t) ([2]; human, plasma, oral, 400 mg, olaparib 400 mg bid, n=11): 25900 ± 9000 ng·h/mL | Cmax ([2]; human, plasma, oral, olaparib 50 mg bid): 1400 ± 700 ng/mL | Cmax ([2]; human, plasma, oral, olaparib 100 mg bid): 2200 ± 1000 ng/mL | PK interference between olaparib and PLD ([2]; in vivo): No major pharmacokinetic interference; also recorded: minor | recommended dose of the olaparib tablet formulation [3]: 300 mg bid
